Laboratory results as given in ChEMBL document CHEMBL3286260, “Guanidine-based α2-adrenoceptor ligands: Towards selective antagonist activity” (Eur J Med Chem, 2014).
Activity calls are given as the source filed them. No cut-off for these calls is given here.

Legend:
[1] = molecular target: T1, Alpha-2A adrenergic receptor (Homo sapiens, UniProt P08913); assay: Displacement of [3H]RX821002 from alpha2-adrenergic receptor in prefrontal cortex of human brain after 30 mins by liquid scintillation spectrometric analysis; type: tissue-based
T1 sequence (P08913 whole entry): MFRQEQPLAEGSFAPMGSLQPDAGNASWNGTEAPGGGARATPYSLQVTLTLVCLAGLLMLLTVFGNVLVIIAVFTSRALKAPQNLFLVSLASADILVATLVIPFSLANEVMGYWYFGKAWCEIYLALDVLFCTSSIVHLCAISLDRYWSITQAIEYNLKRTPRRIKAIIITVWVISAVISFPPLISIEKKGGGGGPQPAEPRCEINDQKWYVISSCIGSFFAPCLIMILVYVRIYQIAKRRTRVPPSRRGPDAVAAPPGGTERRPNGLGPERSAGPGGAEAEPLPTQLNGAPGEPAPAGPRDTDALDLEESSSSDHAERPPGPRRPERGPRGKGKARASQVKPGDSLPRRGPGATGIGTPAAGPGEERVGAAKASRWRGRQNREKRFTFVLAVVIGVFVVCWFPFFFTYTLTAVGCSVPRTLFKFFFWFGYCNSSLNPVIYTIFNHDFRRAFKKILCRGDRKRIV

[2] = molecular target: T2, Alpha-2A adrenergic receptor (Homo sapiens) (UniProt P08913); assay: Antagonist activity at alpha2-adrenergic receptor in prefrontal cortex of human brain assessed as effect on [35S]GTPgammaS binding after 120 mins by liquid scintillation spectrometric analysis; type: functional, tissue-based
T2 sequence (whole entry): T1 sequence (P08913 whole entry)

[3] = molecular target: T2, Alpha-2A adrenergic receptor (Homo sapiens); assay: Antagonist activity at alpha2-adrenergic receptor in prefrontal cortex of human brain assessed as increase in UK14304 EC50 for [35S]GTPgammaS binding after 120 mins by liquid scintillation spectrometric analysis; type: functional, tissue-based
In short: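 Same [35S]GTPγS membrane assay (120 min, 30 °C, 0.5 nM radioligand, Mg/Na/GDP buffer pH 7.4). UK14304 concentration–response curves (10^-13 to 10^-4 M) run with or without test compound at 10^-5 M. Shift in agonist EC50 taken as the measure of antagonism. Bound label counted by liquid scintillation.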

Row | SMILES | Ki [1] | Activity [2] | Activity [3]
1 | CCOc1ccc(NC(=N)Nc2ccccc2)cc1 | 2240 nM | – | –
2 | N=C(NCCO)Nc1ccc2c(c1)CCCC2 | 1740 nM | – | –
3 | N=C(NCc1ccco1)Nc1ccc2c(c1)CCCC2 | 513 nM | Active | –
4 | CC1CN/C(=N/c2ccc3c(c2)OCO3)N1 (centres undefined) | 2340 nM | – | –
5 | CCNc1ccc(/N=C2/NCC(C)N2)cc1 (centres undefined) | 12300 nM | – | –
6 | CCOc1ccc(NC(=N)NCCO)cc1 | 19100 nM | – | –
7 | CCOc1ccc(N=C2NCCN2)cc1 | 79.4 nM | Active | Active
8 | CCCNC(=N)Nc1ccc2c(c1)CCCC2 | 676 nM | Active | –
9 | N=C(NCCO)Nc1ccc2c(c1)OCO2 | 11700 nM | Active | –
10 | CN(C)c1ccc(/N=C2/NCC(c3ccco3)N2)cc1 (centres undefined) | 1320 nM | – | –
11 | CCNc1ccc(NC(=N)Nc2ccccc2)cc1 | 4900 nM | – | –
12 | CC1CN/C(=N/c2ccc(N(C)C)cc2)N1 (centres undefined) | 3310 nM | – | –
13 | N=C(Nc1ccccc1)Nc1ccc2c(c1)CCCC2 | 263 nM | Active | Active
14 | CCCNC(=N)Nc1ccc2c(c1)OCO2 | 15100 nM | – | –
15 | CCOc1ccc(/N=C2/NCC(C)N2)cc1 (centres undefined) | 14100 nM | – | –
16 | c1coc(C2CN/C(=N/c3ccc4c(c3)CCCC4)N2)c1 (centres undefined) | 692 nM | Active | –
17 | CCOc1ccc(/N=C2/NCC(c3ccco3)N2)cc1 (centres undefined) | 2630 nM | – | –

Row | SMILES | Ki [1] | Activity [2] | Activity [3]
18 | N=C(Nc1ccccc1)Nc1ccc2c(c1)OCO2 | 4370 nM | – | –
19 | N=C(NCc1ccco1)Nc1ccc2c(c1)OCO2 | 1510 nM | Active | –
20 | CCCNC(=N)Nc1ccc(OCC)cc1 | 4270 nM | Active | –
21 | CCCNC(=N)Nc1ccc(N(C)C)cc1 | 1120 nM | Active | –
22 | CN(C)c1ccc(NC(=N)Nc2ccccc2)cc1 | 389 nM | Active | Active
23 | CCNc1ccc(NC(=N)NCCO)cc1 | 18600 nM | – | –
24 | CCOc1ccc(NC(=N)N)cc1 | 141 nM | Active | Active
25 | COC1(C2=NCCN2)COc2ccccc2O1 (centres undefined) | 1.91 nM | – | –
26 | CN(C)c1ccc(NC(=N)NCCO)cc1 | 1860 nM | Active | –
27 | CC1CN/C(=N/c2ccc3c(c2)CCCC3)N1 (centres undefined) | 1000 nM | Active | –
28 | CCNc1ccc(/N=C2/NCC(c3ccco3)N2)cc1 (centres undefined) | 2190 nM | – | –
29 | c1coc(C2CN/C(=N/c3ccc4c(c3)OCO4)N2)c1 (centres undefined) | 1700 nM | – | –
30 | CCNc1ccc(/N=C(/N)NCc2ccco2)cc1 | 1070 nM | Active | –
31 | CCOc1ccc(/N=C(/N)NCc2ccco2)cc1 | 1480 nM | Active | –
32 | CCCNC(=N)Nc1ccc(NCC)cc1 | 8320 nM | – | –
33 | CN(C)c1ccc(/N=C(/N)NCc2ccco2)cc1 | 214 nM | Active | Active
